Measured values from the EternaBench riboswitch data.

Tested on: MS2 coat protein
Assay: apparent Kd, MS2 coat protein; higher = weaker binding; RNA-MaP array; FMN 200 µM where present
Outline: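 Green signal was scaled to red-channel RNA signal and control-cluster median Fmax, and the apparent Kd was taken as the median of filtered per-cluster binding-curve fits. The binding series used SNAP-549-labelled MS2 coat protein from 0.7 or 1.5 nM, doubling to 3 µM, on designs transcribed by stalled E. coli RNA polymerase on Illumina sequencing-chip clusters. Each series ran without and then with constant ligand in 100 mM Tris-HCl pH 7.5, 80 mM KCl, 4 mM MgCl2, BSA, DTT, yeast tRNA and Tween-20.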

[1] = designed as: OFF switch for flavin mononucleotide, no ligand
[2] = ligand present: flavin mononucleotide, designed as: OFF switch for flavin mononucleotide
[3] = designed as: ON switch for flavin mononucleotide, no ligand
[4] = ligand present: flavin mononucleotide, designed as: ON switch for flavin mononucleotide

| Sequence | apparent Kd [1] | apparent Kd [2] | apparent Kd [3] | apparent Kd [4] |
| --- | --- | --- | --- | --- |
| UUGGUGUCAGGAUAUGCUUAAUGUGUUUUAUUAUAAUAUAUACAUGAGGAUCACCCAUGUAGAAGGGACGUUGU | 60.6 nM | 53.2 nM |  |  |
| GCCAUCGGGUGAGGAUAUAAAAUUAUGAUUAAAUUAGAAGGCAUCUCAUAAGACAUGAGGAUCACCCAUGUAGUUAAGAUGGCA |  |  | 90.6 nM | 31.9 nM |
| UUAAUUCUGAUUCUUGAAAUACAUGAGGAUCACCCAUGUUCACAGGAUAUUGAUUAUGGUAGUAACAAGAAGGGUGUAUCAUAU | 66 nM | 113 nM |  |  |
| UAGGUACGAGGAUAUACAUAGAUACAGACACAUGUAGAUGUACAUGAGGAUCACCCAUGUAGAAGGCGUAUAUA | 67.8 nM | 237 nM |  |  |
| GGUACUCAGAGAGUACCAAUACGAACAUGAGGAUCACCCAUGUAGGAUAUGCUACUCAAAGAGUAGCAGAAGGACAUGUGCCUA | 14.9 nM | 101 nM |  |  |
| CUGAUGUGAGGAUAUCGGACUACGGCCAGGCCGCUAGCAUACGAGAAGGCACAUGAGGAUCACCCAUGUGAGAA | 13.3 nM | 42.7 nM |  |  |
| CGCUAUGACAUAGGAUAUUGGUACAUGAGGAUCACCCAUGUCAACCAUGAAGCUCGAUUUGUUGACAAGAAGGAUGUGGUAGCG |  |  | 6.65 nM | 7.63 nM |
| GCACUGGAUGUAGGAUAUCAGGACGAUAAGUCCUGAGAAGGACAUGAGGAUCACCCAUGUCUCAAAUACCAGUGCAAUAAUAUA | 12.3 nM | 14.8 nM |  |  |
| UAAAAGUGAGGAUAUCCAAUAUAUGACAUGAGGAUCACCCAUGUUUCCACUCGUACCUCCGGAGAAGGCACAAAGU | 29.5 nM | 28.5 nM |  |  |
| AUAAUGUGAGGAUAUCAGUCGACUAGCUGCGGCUAGUCGACUGAGAAGGCACAUGAGGAUCACCCAUGUGUUUC | 17.9 nM | 40.8 nM |  |  |
| AUAAUUAAUGCAGGAUAUCAGCACGUGUAGUGCUGAGAAGGGCACAUGAGGAUCACCCAUGUGAUCAAUUAAUAUUAAUAUUAU | 61 nM | 275 nM |  |  |
| GGGUGGCGUAUAGGAUAUAUGGUACAUGAGGAUCACCCAUGUACAUAUGAUGUUCAUGUUUGUGUAUAGAAGGAUACGUCGCUA |  |  | 9.79 nM | 9.81 nM |
| UUUUUGUGAGGAUAUCAGUAGUAGAACAAUAGUACUACUACUGAGAAGGCACAUGAGGAUCACCCAUGUUUCUC | 50.2 nM | 294 nM |  |  |
| AGGACGAGGCAGAAGGGACAUGAGGAUCACCCAUGUACCGUGGUUCAGCAGUCAGGAUAUGCCGUACGUAAACAUAUCGUAAGA | 10.3 nM | 71 nM |  |  |
| GUUGUAUGAGGAUAUACAUGAGGAUCACCCAUGUGUGUUGUGAACGAUGUACGUUUAUGUAGAAGGCGUGCGGC | 17.8 nM | 21.5 nM |  |  |
| GUGACGAUGUAAGGAUAUGCUGAGGAUAACUCAGCAGAAGGUACAUGAGGAUCACCCAUGUAAAUAAUAAGAAAUAAACGUCAC | 16.6 nM | 24.1 nM |  |  |
| GUACGGAGGGAGAAGGGCUAGAAGGUCCAGCUUAUGUGUGUUGCAACAUGAGGAUCACCCAUGUAGCAGGAUAUCCCUUGUACA | 12.5 nM | 36.9 nM |  |  |
| AAUAAACUCACAGGAUAUAGCCGAGGUCGCGUGAACUUACAGGCGACGAGGCUAGAAGGGUGACCACAUGAGGAUCACCCAUGU |  |  | 985 nM | 106 nM |
| GCCAGCUAUGUAGGAUAUGCGCGGCGAGCCUGUGCAGAAGGACAUGAGGAUCACCCAUGUGUUGCGGUCUGAGUACUGAUCGCC | 36.1 nM | 160 nM |  |  |
| UAUAUAUAGUAAGGAUAUGUAUUAAUUAUAUAAACAGAAGGUACUGACAUGAGGAUCACCCAUGUUUUAGUGUGGGCAUGUAGA | 81.5 nM | 122 nM |  |  |
| AAAAGAGUAGGAUAUCUGACGCGAAACAUGAGGAUCACCCAUGUAGGGCGGUCCUGCUUAAGAGAAGGGCUCAAAU | 99.6 nM | 230 nM |  |  |
| CCGGAAAUACAGGAUAUAGGAGUAAAUAUACUCCUAGAAGGGUAUACAUGAGGAUCACCCAUGUGUCCUACCGG | 26.6 nM | 27.3 nM |  |  |
| AUAUAUAUAAGGAAGGAUAUCUUAGAAAAAACAUGAGGAUCACCCAUGUAAAUAAAGAAUAAAUGGGAGAAGGUCCAUAUAUAUA |  |  | 30.1 nM | 16.3 nM |
| UUAAUUAAUUAAUUGCAGAAACAUGAGGAUCACCCAUGUAUAUAGGAUAUCGUCAGGAAUACUGACGAGAAGGAUAUACACUGC | 23.4 nM | 32.5 nM |  |  |
| CAUCCACGGUAGAAGGGACUAGGCACAUGAGGAUCACCCAUGUCCUUUCCCAACUUGUGCCGCGGUCAGGAUAUACCGGGUCGG | 12.5 nM | 20 nM |  |  |
| CACGGAUAGUAGAAGGGUGACAUGAGGAUCACCCAUGUACUUAUUUAUUUAUUACUAUUUCAUACACAGGAUAUACUAUCCGUG |  |  | 652 nM | 176 nM |
| CAAAAUUGUGCAGGAUAUGCAGUUUGAUGGGCCUGUGGGAGAACAUGAGGAUCACCCAUGUGCUUGCAGAAGGGCACAAGCGAA | 103 nM | 419 nM |  |  |
| CGUUAAUAUCGAGGAUAUGUCUAGACACAUGAGGAUCACCCAUGUAUGUGUAUAGAAGGCGAUAUUAACAGCAUGUUACAUCCC |  |  | 46.6 nM | 18.8 nM |
